Legend:
Acetylcholinesterase [1] = biological target: T1, Acetylcholinesterase (Homo sapiens, UniProt P22303); assay: Inhibition of human recombinant AChE-induced amyloid beta aggregation at 200 uM by thioflavin T fluorescence method
Procedure, shortened: (§1)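 Aβ(1–40), stock from HFIP, dissolved in DMSO, final 230 µM, incubated 48 h at room temperature in 0.215 M sodium phosphate pH 8.0 with human recombinant AChE (final 2.3 µM, Aβ:AChE 100:1) ± inhibitor. […] Run in duplicate.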

Mus musculus = organism: Mus musculus; assay: Selectivity for mouse brain AChE over mouse serum BChE; assay type: tissue-based
Cholinesterase = Cholinesterase (Mus musculus, UniProt Q03311); assay: Inhibition of mouse serum BChE
Procedure, shortened: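 Modified Ellman assay with mouse serum as the enzyme source. Inhibitor at several concentrations, preincubated 20 min at 37 °C with DTNB. Substrate butyrylthiocholine iodide 0.05 mM. ΔA412 read at 25 °C. IC50 by nonlinear regression of log concentration–response. Mean ± SEM of at least three independent measures.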

Acetylcholinesterase [2] = biological target: T2, Acetylcholinesterase (Mus musculus, UniProt P21836); assay: Inhibition of mouse brain AChE
T2 sequence (P21836 whole entry): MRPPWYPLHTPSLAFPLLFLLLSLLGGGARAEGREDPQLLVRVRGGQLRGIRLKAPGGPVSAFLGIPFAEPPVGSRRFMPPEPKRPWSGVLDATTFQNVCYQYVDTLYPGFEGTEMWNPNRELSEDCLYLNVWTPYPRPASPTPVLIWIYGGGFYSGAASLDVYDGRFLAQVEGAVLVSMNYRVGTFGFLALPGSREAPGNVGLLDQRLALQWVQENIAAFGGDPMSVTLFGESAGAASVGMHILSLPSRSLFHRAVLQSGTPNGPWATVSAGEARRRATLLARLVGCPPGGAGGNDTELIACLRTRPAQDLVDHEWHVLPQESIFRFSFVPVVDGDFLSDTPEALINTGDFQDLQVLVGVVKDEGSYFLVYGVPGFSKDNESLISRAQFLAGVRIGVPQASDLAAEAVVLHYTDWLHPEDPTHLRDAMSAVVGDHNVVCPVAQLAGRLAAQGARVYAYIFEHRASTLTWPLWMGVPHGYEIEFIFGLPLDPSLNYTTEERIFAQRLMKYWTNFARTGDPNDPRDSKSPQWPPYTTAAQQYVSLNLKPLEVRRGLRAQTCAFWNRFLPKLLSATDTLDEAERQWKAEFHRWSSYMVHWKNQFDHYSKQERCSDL

Acetylcholinesterase [3] = biological target: T1, Acetylcholinesterase; assay: Inhibition of human recombinant AChE-induced amyloid beta aggregation at 100 uM by thioflavin T fluorescence method; procedure, shortened: as §1
Acetylcholinesterase [4] = biological target: T1, Acetylcholinesterase; assay: Inhibition of human recombinant AChE-induced amyloid beta aggregation by thioflavin T fluorescence method; procedure, shortened: as §1

T1 sequence (P22303 whole entry): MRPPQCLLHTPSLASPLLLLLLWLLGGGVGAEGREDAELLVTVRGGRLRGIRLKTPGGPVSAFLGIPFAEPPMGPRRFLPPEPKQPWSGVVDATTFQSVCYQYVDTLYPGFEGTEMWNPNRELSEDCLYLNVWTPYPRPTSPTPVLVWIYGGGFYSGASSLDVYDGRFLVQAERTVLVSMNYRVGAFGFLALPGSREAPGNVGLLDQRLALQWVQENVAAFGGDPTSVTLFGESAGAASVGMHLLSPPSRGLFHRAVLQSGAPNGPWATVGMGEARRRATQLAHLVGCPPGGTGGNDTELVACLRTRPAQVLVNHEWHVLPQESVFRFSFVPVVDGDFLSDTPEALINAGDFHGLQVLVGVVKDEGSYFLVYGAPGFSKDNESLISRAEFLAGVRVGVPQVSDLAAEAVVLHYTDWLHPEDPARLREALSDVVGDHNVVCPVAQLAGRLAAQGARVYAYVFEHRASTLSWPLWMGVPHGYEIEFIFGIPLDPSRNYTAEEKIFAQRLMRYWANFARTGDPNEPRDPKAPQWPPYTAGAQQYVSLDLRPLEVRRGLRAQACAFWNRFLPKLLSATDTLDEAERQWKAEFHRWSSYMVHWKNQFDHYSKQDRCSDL
Chain of Cholinesterase (Q03311 whole entry): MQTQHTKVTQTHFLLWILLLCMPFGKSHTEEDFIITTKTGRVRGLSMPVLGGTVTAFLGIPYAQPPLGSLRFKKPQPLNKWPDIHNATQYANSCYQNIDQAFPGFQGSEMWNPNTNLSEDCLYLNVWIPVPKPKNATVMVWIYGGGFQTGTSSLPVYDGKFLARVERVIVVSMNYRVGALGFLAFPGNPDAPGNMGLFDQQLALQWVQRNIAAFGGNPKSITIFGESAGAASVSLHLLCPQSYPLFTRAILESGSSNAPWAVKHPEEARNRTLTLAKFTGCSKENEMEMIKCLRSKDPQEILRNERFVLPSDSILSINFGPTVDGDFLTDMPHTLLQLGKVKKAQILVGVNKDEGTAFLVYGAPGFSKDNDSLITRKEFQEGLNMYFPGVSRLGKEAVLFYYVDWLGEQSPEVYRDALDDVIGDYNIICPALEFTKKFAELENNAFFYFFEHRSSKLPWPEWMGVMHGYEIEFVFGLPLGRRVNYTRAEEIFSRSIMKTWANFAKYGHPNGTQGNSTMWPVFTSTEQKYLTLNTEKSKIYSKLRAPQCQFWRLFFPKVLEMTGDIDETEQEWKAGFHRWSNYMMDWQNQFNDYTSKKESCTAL

Row | SMILES | inhibition (Acetylcholinesterase [1]) [%] | Ratio IC50 (Mus musculus) | inhibition (Acetylcholinesterase [3]) [%] | further results
1 | CCC1(c2cccc(O)c2)CCCCN(C)C1 (single isomer, unassigned; (-)) [MEPTAZINOL] | 0 | 0.37 |  | IC50 (Cholinesterase): 15 µM; IC50 (Acetylcholinesterase [2]): 41 µM
2 | CC[C@@]1(c2cccc(O)c2)CCCCN(CCCN2CCCC[C@@](CC)(c3cccc(O)c3)C2)C1 |  | 0.0031 |  | 
3 | CC[C@@]1(c2cccc(O)c2)CCCCN(CCCCCCCN2CCCC[C@@](CC)(c3cccc(O)c3)C2)C1 |  | 0.38 |  | 
4 | CC[N+](C)(CC)CCC[n+]1c(-c2ccccc2)c2cc(N)ccc2c2ccc(N)cc21 | 98.6 |  | 85.6 | 
5 | CC[C@@]1(c2cccc(O)c2)CCCCN(CCCCCCCCCCN2CCCC[C@@](CC)(c3cccc(O)c3)C2)C1 | 98.4 | 1.8 | 95.8 | IC50 (Acetylcholinesterase [4]): 5.8 µM
6 | CCC1(c2cccc(O)c2)CCCCN(CCCCCN2CCCC[C@@](CC)(c3cccc(O)c3)C2)C1 (single isomer, unassigned; (-)) |  | 0.048 |  | IC50 (Cholinesterase): 0.192 µM; IC50 (Acetylcholinesterase [2]): 1 µM
7 | CC[C@@]1(c2cccc(O)c2)CCCCN(CCN2CCCC[C@@](CC)(c3cccc(O)c3)C2)C1 |  | 0.0029 |  | 
8 | CC[C@@]1(c2cccc(O)c2)CCCCN(CCCCCCCCN2CCCC[C@@](CC)(c3cccc(O)c3)C2)C1 | 15.2 | 0.8 | 0 | 
9 | CC[C@@]1(c2cccc(O)c2)CCCCN(CCCCCCCCCCCN2CCCC[C@@](CC)(c3cccc(O)c3)C2)C1 |  | 3.1 |  | 
10 | CC[C@@]1(c2cccc(O)c2)CCCCN(CCCCCCCCCN2CCCC[C@@](CC)(c3cccc(O)c3)C2)C1 | 99.2 | 2.6 | 90.8 | IC50 (Acetylcholinesterase [4]): 16.6 µM
11 | CC[C@@]1(c2cccc(O)c2)CCCCN(CCCCCCCCCCCCN2CCCC[C@@](CC)(c3cccc(O)c3)C2)C1 |  | 2.4 |  | 
12 | CC[C@@]1(c2cccc(O)c2)CCCCN(CCCCCCN2CCCC[C@@](CC)(c3cccc(O)c3)C2)C1 |  | 0.098 |  | 
13 | CC[C@@]1(c2cccc(O)c2)CCCCN(CCCCN2CCCC[C@@](CC)(c3cccc(O)c3)C2)C1 |  | 0.0049 |  | 
